Where “and” joins values, the source holds several entries; their conditions need not be identical. Equal values may be shown once.
System: HEK-293T
Experiment: Multiplex assay against HEK293T
Assay type: toxicity, cell-based
Settings: human
Procedure, shortened: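 On a CQ1 microscope at 37°C and 5% CO2, live cells were imaged after compound addition. They had been stained at seeding with Hoechst33342, BioTracker Green Microtubule Cytoskeleton Dye, MitoTracker Red and Annexin V Alexa Fluor 680. CellPathfinder machine-learning gating assigned cells to Hoechst high-intensity objects or normal cells, normal cells to healthy, pyknosed or fragmented nuclei, and pyknosed cells to mitotic or apoptotic. Tubulin, mitochondrial-mass and membrane-permeability phenotypes are per cents of healthy-nucleus cells.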

[1] = 12 h, 1 µM, compound concentration 1 uM
[2] = 12 h, 10 µM, compound concentration 10 uM
[3] = 24 h, 1 µM, compound concentration 1 uM
[4] = 24 h, 10 µM, compound concentration 10 uM
[5] = 48 h, 1 µM, compound concentration 1 uM
[6] = 48 h, 10 µM, compound concentration 10 uM

Structure (SMILES): COc1cc(/C=C(\C#N)C(=O)Nc2nnc(C(F)(F)F)s2)ccc1OCc1ccc(C(F)(F)F)cc1C(F)(F)F
- Population Apoptotic (%) [1]: 10% and 12.9%
- Population Fragmented Nuclei (%) [1]: 2.37% and 4.7%
- Population Hoechst High Intensity Objects (%) [1]: 0.67% and 0%
- Population Membrane Permeable-Phenotype (%) [1]: 0%
- Population Mitochondria Different-Phenotype (%) [1]: 45.57% and 22.22%
- Population Mitotic Cells (%) [1]: 90% and 87.1%
- Population Normal (%) [1]: 99.33% and 100%
- Population Pyknosed Nuclei (%) [1]: 44.07% and 83.22%
- Total Cell Count [1]: 297 and 149
- Population Apoptotic (%) [2]: 7.56% and 15.32%
- Population Fragmented Nuclei (%) [2]: 3.37% and 4.96%
- Population Hoechst High Intensity Objects (%) [2]: 0%
- Population Membrane Permeable-Phenotype (%) [2]: 0%
- Population Mitochondria Different-Phenotype (%) [2]: 33.93% and 13.04%
- Population Mitotic Cells (%) [2]: 92.44% and 84.68%
- Population Normal (%) [2]: 100%
- Population Pyknosed Nuclei (%) [2]: 40.07% and 78.72%
- Total Cell Count [2]: 297 and 141
- Population Apoptotic (%) [3]: 13% and 14.66%
- Population Fragmented Nuclei (%) [3]: 1.79% and 2.79%
- Population Healthy Nuclei (%) [3]: 75.89% and 32.4%
- Population Hoechst High Intensity Objects (%) [3]: 0.22% and 0%
- Population Membrane Permeable-Phenotype (%) [3]: 1.18% and 0%
- Population Mitochondria Different-Phenotype (%) [3]: 13.82% and 22.41%
- Population Mitotic Cells (%) [3]: 87% and 85.34%
- Population Normal (%) [3]: 99.78% and 100%
- Population Pyknosed Nuclei (%) [3]: 22.32% and 64.8%
- Population Tubulin-Different-Phenotype (%) [3]: 11.47% and 13.79%
- Total Cell Count [3]: 449 and 179
- Population Apoptotic (%) [4]: 11.22% and 19.54%
- Population Fragmented Nuclei (%) [4]: 0.62% and 1.78%
- Population Healthy Nuclei (%) [4]: 79% and 46.75%
- Population Hoechst High Intensity Objects (%) [4]: 0% and 0.59%
- Population Membrane Permeable-Phenotype (%) [4]: 0.79% and 1.27%
- Population Mitotic Cells (%) [4]: 88.78% and 80.46%
- Population Normal (%) [4]: 100% and 99.41%
- Population Pyknosed Nuclei (%) [4]: 20.37% and 51.48%
- Population Tubulin-Different-Phenotype (%) [4]: 9.47% and 5.06%
- Total Cell Count [4]: 481 and 170
- Population Apoptotic (%) [5]: 10.37% and 13.92%
- Population Fragmented Nuclei (%) [5]: 1.93% and 3.61%
- Population Healthy Nuclei (%) [5]: 85.65% and 55.67%
- Population Hoechst High Intensity Objects (%) [5]: 0.09% and 1.52%
- Population Membrane Permeable-Phenotype (%) [5]: 4.73% and 1.85%
- Population Mitochondria Different-Phenotype (%) [5]: 13.1% and 24.07%
- Population Mitotic Cells (%) [5]: 89.63% and 86.08%
- Population Normal (%) [5]: 99.91% and 98.48%
- Population Fragmented Nuclei (%) [6]: 1.97% and 2.88%
- Population Healthy Nuclei (%) [6]: 88.86% and 79.5%
- Population Hoechst High Intensity Objects (%) [6]: 0% and 2.11%
- Population Membrane Permeable-Phenotype (%) [6]: 4.71% and 1.81%
- Population Mitochondria Different-Phenotype (%) [6]: 9.16% and 21.72%
- Population Mitotic Cells (%) [6]: 88.79% and 63.27%
- Population Normal (%) [6]: 100% and 97.89%
- Population Pyknosed Nuclei (%) [6]: 9.16% and 17.63%

Structure (SMILES): CN(C)C(=O)Cn1cc(-c2ccc(-c3nnc4ccccn34)cc2)cn1
- Population Apoptotic (%) [1]: 31% and 43%
- Population Fragmented Nuclei (%) [1]: 7%
- Population Healthy Nuclei (%) [1]: 80% and 79%
- Population Hoechst High Intensity Objects (%) [1]: 9% and 10%
- Population Membrane Permeable-Phenotype (%) [1]: 0%
- Population Mitochondria Different-Phenotype (%) [1]: 40% and 59%
- Population Mitotic Cells (%) [1]: 68% and 56%
- Population Normal (%) [1]: 90% and 89%
- Population Pyknosed Nuclei (%) [1]: 11% and 12%
- Population Tubulin-Different-Phenotype (%) [1]: 32% and 27%
- Total Cell Count [1]: 432 and 337
- Population Apoptotic (%) [2]: 32% and 51%
- Population Fragmented Nuclei (%) [2]: 9% and 7%
- Population Healthy Nuclei (%) [2]: 76% and 80%
- Population Hoechst High Intensity Objects (%) [2]: 7% and 8%
- Population Membrane Permeable-Phenotype (%) [2]: 0%
- Population Mitochondria Different-Phenotype (%) [2]: 61% and 55%
- Population Mitotic Cells (%) [2]: 67% and 48%
- Population Normal (%) [2]: 92% and 91%
- Population Pyknosed Nuclei (%) [2]: 14% and 12%
- Population Tubulin-Different-Phenotype (%) [2]: 42% and 18%
- Total Cell Count [2]: 427 and 356
- Population Apoptotic (%) [3]: 27% and 46%
- Population Fragmented Nuclei (%) [3]: 10% and 9%
- Population Healthy Nuclei (%) [3]: 77% and 82%
- Population Hoechst High Intensity Objects (%) [3]: 6% and 7%
- Population Membrane Permeable-Phenotype (%) [3]: 0%
- Population Mitochondria Different-Phenotype (%) [3]: 28% and 44%
- Population Mitotic Cells (%) [3]: 72% and 53%
- Population Normal (%) [3]: 93% and 92%
- Population Pyknosed Nuclei (%) [3]: 12% and 7%
- Population Tubulin-Different-Phenotype (%) [3]: 22% and 18%
- Total Cell Count [3]: 595 and 447
- Population Apoptotic (%) [4]: 35% and 61%
- Population Fragmented Nuclei (%) [4]: 7% and 13%
- Population Healthy Nuclei (%) [4]: 78% and 79%
- Population Hoechst High Intensity Objects (%) [4]: 4% and 7%
- Population Membrane Permeable-Phenotype (%) [4]: 0%
- Population Mitochondria Different-Phenotype (%) [4]: 44% and 39%
- Population Mitotic Cells (%) [4]: 64% and 38%
- Population Normal (%) [4]: 95% and 92%
- Population Pyknosed Nuclei (%) [4]: 13% and 7%
- Population Tubulin-Different-Phenotype (%) [4]: 27% and 11%
- Total Cell Count [4]: 506 and 425
- Population Apoptotic (%) [5]: 18% and 32%
- Population Fragmented Nuclei (%) [5]: 11%
- Population Healthy Nuclei (%) [5]: 81% and 80%
- Population Hoechst High Intensity Objects (%) [5]: 3% and 4%
- Population Membrane Permeable-Phenotype (%) [5]: 0%
- Population Mitochondria Different-Phenotype (%) [5]: 20% and 22%
- Population Mitotic Cells (%) [5]: 81% and 67%
- Population Normal (%) [5]: 96% and 95%
- Population Pyknosed Nuclei (%) [5]: 6% and 7%
- Population Tubulin-Different-Phenotype (%) [5]: 13% and 12%
- Total Cell Count [5]: 946 and 572
- Population Apoptotic (%) [6]: 30% and 37%
- Population Fragmented Nuclei (%) [6]: 18% and 14%
- Population Healthy Nuclei (%) [6]: 74% and 79%
- Population Hoechst High Intensity Objects (%) [6]: 5% and 2%
- Population Membrane Permeable-Phenotype (%) [6]: 0%
- Population Mitochondria Different-Phenotype (%) [6]: 24% and 27%
- Population Mitotic Cells (%) [6]: 69% and 62%
- Population Normal (%) [6]: 94% and 97%
- Population Pyknosed Nuclei (%) [6]: 6% and 5%
- Population Tubulin-Different-Phenotype (%) [6]: 14% and 12%
- Total Cell Count [6]: 753 and 616

Structure (SMILES): CC(C)(O)c1cnc(N2C[C@@]3(CCC[C@](C)(Cn4cnc5ccc(C#N)cc54)C3)OC2=O)cn1 [GSK2798745]
- Population Apoptotic (%) [1]: 8.76% and 9.45%
- Population Fragmented Nuclei (%) [1]: 1.42% and 8.48%
- Population Hoechst High Intensity Objects (%) [1]: 0%
- Population Membrane Permeable-Phenotype (%) [1]: 0% and 4.17%
- Population Mitochondria Different-Phenotype (%) [1]: 40% and 37.5%
- Population Mitotic Cells (%) [1]: 91.24% and 90.55%
- Population Normal (%) [1]: 100%
- Population Pyknosed Nuclei (%) [1]: 38.92% and 76.97%
- Total Cell Count [1]: 352 and 165
- Population Apoptotic (%) [2]: 8.93% and 6.72%
- Population Fragmented Nuclei (%) [2]: 1.58% and 0.69%
- Population Healthy Nuclei (%) [2]: 45.43% and 17.24%
- Population Hoechst High Intensity Objects (%) [2]: 0.63% and 0%
- Population Membrane Permeable-Phenotype (%) [2]: 0%
- Population Mitochondria Different-Phenotype (%) [2]: 36.11% and 20%
- Population Mitotic Cells (%) [2]: 91.07% and 93.28%
- Population Normal (%) [2]: 99.37% and 100%
- Population Pyknosed Nuclei (%) [2]: 53% and 82.07%
- Population Tubulin-Different-Phenotype (%) [2]: 24.31% and 48%
- Total Cell Count [2]: 319 and 145
- Population Apoptotic (%) [3]: 18.02% and 17.31%
- Population Fragmented Nuclei (%) [3]: 0.94% and 3.7%
- Population Healthy Nuclei (%) [3]: 78.24% and 32.1%
- Population Hoechst High Intensity Objects (%) [3]: 0%
- Population Membrane Permeable-Phenotype (%) [3]: 2.88% and 0%
- Population Mitochondria Different-Phenotype (%) [3]: 16.31% and 11.54%
- Population Mitotic Cells (%) [3]: 81.98% and 82.69%
- Population Normal (%) [3]: 100%
- Population Tubulin-Different-Phenotype (%) [3]: 16.79% and 7.69%
- Population Apoptotic (%) [4]: 17.91% and 14.14%
- Population Fragmented Nuclei (%) [4]: 2.04% and 1.31%
- Population Healthy Nuclei (%) [4]: 63.87% and 33.99%
- Population Hoechst High Intensity Objects (%) [4]: 0%
- Population Membrane Permeable-Phenotype (%) [4]: 0.8% and 0%
- Population Mitochondria Different-Phenotype (%) [4]: 27.09% and 9.62%
- Population Mitotic Cells (%) [4]: 82.09% and 85.86%
- Population Normal (%) [4]: 100%
- Population Pyknosed Nuclei (%) [4]: 34.1% and 64.71%
- Population Tubulin-Different-Phenotype (%) [4]: 37.85% and 13.46%
- Total Cell Count [4]: 393 and 153
- Population Fragmented Nuclei (%) [5]: 2.32% and 3.45%
- Population Healthy Nuclei (%) [5]: 86.2% and 69.4%
- Population Hoechst High Intensity Objects (%) [5]: 0% and 1.28%
- Population Membrane Permeable-Phenotype (%) [5]: 5.88% and 4.97%
- Population Mitochondria Different-Phenotype (%) [5]: 16.75% and 31.68%
- Population Mitotic Cells (%) [5]: 97.55% and 73.02%
- Population Normal (%) [5]: 100% and 98.72%
- Population Pyknosed Nuclei (%) [5]: 11.48% and 27.16%
- Population Apoptotic (%) [6]: 12.84% and 15.85%
- Population Fragmented Nuclei (%) [6]: 2.45% and 0.91%
- Population Healthy Nuclei (%) [6]: 82.72% and 61.64%
- Population Hoechst High Intensity Objects (%) [6]: 0.14% and 0%
- Population Membrane Permeable-Phenotype (%) [6]: 8.39% and 0.74%
- Population Mitochondria Different-Phenotype (%) [6]: 44.41% and 40%
- Population Mitotic Cells (%) [6]: 87.16% and 84.15%
- Population Normal (%) [6]: 99.86% and 100%
- Population Pyknosed Nuclei (%) [6]: 14.83% and 37.44%

From ChEMBL document CHEMBL5724801, “EUbOPEN Chemogenomics Library - Multiplex” (2024)
